Results from ChEMBL document CHEMBL2417437, “A hit to lead discovery of novel N-methylated imidazolo-, pyrrolo-, and pyrazolo-pyrimidines as potent and selective mTOR inhibitors” (Bioorg Med Chem Lett, 2013).

What was measured:
[1] = target: Phosphatidylinositol 4,5-bisphosphate 3-kinase catalytic subunit alpha isoform (Homo sapiens, UniProt P42336); assay: Displacement of TAMRA-PIP3 from PI3Kalpha GRP-1 pleckstrin homology domain (unknown origin) assessed as formation of 3,4,5-inositoltriphosphate after 30 mins by fluorescence polarization assay
Chain of Phosphatidylinositol 4,5-bisphosphate 3-kinase catalytic subunit alpha isoform (P42336 whole entry, the tested form may be a part, canonical isoform): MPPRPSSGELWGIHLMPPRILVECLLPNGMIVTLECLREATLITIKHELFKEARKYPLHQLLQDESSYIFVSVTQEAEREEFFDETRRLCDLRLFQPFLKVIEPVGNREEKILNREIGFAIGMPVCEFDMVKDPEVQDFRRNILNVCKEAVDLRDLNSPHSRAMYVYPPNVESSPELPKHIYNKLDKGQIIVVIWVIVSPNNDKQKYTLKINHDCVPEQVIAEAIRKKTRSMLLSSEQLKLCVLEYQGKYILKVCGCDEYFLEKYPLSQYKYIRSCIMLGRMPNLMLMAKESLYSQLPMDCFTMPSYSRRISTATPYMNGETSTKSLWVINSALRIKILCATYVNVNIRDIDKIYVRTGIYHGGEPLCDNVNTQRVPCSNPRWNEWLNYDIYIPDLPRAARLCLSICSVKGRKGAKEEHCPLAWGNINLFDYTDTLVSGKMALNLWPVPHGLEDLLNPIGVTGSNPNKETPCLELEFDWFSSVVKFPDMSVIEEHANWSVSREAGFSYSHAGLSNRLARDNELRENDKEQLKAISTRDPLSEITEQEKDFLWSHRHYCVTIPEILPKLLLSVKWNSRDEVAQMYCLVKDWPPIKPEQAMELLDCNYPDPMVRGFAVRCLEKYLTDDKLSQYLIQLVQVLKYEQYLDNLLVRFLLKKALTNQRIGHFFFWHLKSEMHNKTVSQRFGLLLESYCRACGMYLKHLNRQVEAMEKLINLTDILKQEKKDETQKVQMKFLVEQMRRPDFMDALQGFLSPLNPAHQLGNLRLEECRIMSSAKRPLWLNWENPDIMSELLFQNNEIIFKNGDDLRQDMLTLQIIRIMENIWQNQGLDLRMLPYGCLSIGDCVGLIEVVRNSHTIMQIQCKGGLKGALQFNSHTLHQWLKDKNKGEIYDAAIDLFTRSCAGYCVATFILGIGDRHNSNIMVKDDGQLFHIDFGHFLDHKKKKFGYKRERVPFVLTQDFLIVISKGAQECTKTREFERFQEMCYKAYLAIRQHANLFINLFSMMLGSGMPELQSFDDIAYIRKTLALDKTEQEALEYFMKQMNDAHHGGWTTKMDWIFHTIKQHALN

[2] = target: T1, Phosphatidylinositol 4,5-bisphosphate 3-kinase catalytic subunit delta isoform (Homo sapiens, UniProt O00329); assay: Displacement of TAMRA-PIP3 from PI3Kdelta GRP-1 pleckstrin homology domain (unknown origin) assessed as formation of 3,4,5-inositoltriphosphate after 30 mins by fluorescence polarization assay
T1 sequence (O00329 whole entry): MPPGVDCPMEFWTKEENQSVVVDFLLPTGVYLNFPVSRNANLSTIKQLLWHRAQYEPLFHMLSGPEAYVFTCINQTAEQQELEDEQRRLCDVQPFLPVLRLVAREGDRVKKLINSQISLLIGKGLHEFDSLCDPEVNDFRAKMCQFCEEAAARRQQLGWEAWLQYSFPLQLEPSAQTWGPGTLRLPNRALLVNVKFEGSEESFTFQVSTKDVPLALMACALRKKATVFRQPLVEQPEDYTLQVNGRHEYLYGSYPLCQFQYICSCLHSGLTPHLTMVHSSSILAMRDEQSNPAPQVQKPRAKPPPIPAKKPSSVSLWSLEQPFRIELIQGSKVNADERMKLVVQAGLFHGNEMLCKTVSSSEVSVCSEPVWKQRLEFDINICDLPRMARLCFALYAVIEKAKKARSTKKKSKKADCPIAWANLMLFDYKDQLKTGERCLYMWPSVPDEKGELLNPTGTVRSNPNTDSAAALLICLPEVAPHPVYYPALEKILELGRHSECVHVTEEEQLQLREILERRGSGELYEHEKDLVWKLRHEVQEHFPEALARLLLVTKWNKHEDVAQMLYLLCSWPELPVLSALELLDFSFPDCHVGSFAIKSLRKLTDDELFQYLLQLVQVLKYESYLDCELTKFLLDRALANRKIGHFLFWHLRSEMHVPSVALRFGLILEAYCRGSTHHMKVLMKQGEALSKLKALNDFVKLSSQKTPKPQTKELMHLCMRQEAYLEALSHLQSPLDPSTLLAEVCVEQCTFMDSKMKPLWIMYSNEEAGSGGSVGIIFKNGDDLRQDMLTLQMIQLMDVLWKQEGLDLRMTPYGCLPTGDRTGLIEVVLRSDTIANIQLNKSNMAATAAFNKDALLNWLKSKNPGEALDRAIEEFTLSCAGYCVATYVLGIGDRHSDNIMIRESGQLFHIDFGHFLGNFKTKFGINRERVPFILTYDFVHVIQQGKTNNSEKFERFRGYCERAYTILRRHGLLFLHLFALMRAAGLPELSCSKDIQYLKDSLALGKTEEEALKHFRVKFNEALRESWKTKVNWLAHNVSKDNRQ

[3] = target: T2, Serine/threonine-protein kinase mTOR (Homo sapiens, UniProt P42345); assay: Inhibition of mTOR in PTEN deficient human PC3 cells assessed as inhibition of Akt phosphorylation at Ser473; type: cell-based, PC-3
Homo sapiens [4] = organism: Homo sapiens; assay: Selectivity ratio of IC50 for PI3Kdelta (unknown origin) to Ki for human recombinant mTOR (1360-2549)
In short: (§1)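 Ratio of two biochemical values. The PI3K IC50 (PI3Kα or PI3Kδ) comes from a fluorescence polarization kinase assay. The mTOR Ki comes from a LanthaScreen FRET assay on the recombinant mTOR kinase domain. Each value is from at least two separate determinations, with typical variation under 30%.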

Homo sapiens [5] = organism: Homo sapiens; assay: Selectivity ratio of IC50 for PI3Kalpha (unknown origin) to Ki for human recombinant mTOR (1360-2549); in short: as §1
[6] = target: T2, Serine/threonine-protein kinase mTOR; assay: Inhibition of mTOR in PTEN deficient human PC3 cells assessed as inhibition of p70S6K phosphorylation; type: cell-based, PC-3
[7] = target: T2, Serine/threonine-protein kinase mTOR; assay: Inhibition of human recombinant mTOR (1360-2549) expressed in insect cells assessed as phosphorylation of recombinant (GFP)-4-EBP1 after 30 mins by LanthaScreen FRET assay
MCF7 = assay: Antiproliferative activity against human MCF7 cells expressing neo/Her2 assessed as cell viability after 3 days by CellTiter-Glo assay; type: functional, cell-based; settings: MCF7, 72 h
In short: (§2)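 Three-day cell viability assay in PTEN-null NCI-PC3 prostate carcinoma cells and in MCF7 neo/HER2 cells, read as antiproliferative activity.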

PC-3 = assay: Antiproliferative activity against PTEN deficient human PC3 cells assessed as cell viability after 3 days by CellTiter-Glo assay; type: functional, cell-based; settings: PC-3, 72 h; in short: as §2
[8] = target: T2, Serine/threonine-protein kinase mTOR; assay: Inhibition of mTOR (unknown origin)
[9] = Apparent permeability across basolateral to apical side in MDCK cells; type: ADME, cell-based, Canis lupus familiaris; settings: dog
[10] = Oral bioavailability in mouse at 25 mg/kg; type: ADME, organism-based; settings: in vivo
In short: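 Mice were given a 25 mg/kg oral dose as a suspension in MCT. Bioavailability was reported as %F.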

[11] = Plasma clearance in iv dosed mouse; type: ADME, organism-based
[12] = Volume of distribution at steady state in iv dosed mouse; type: ADME, organism-based; settings: in vivo, read-out: Vdss
[13] = Efflux ratio of apparent permeability in MDCK cells; type: ADME, cell-based, Canis lupus familiaris; settings: dog

| SMILES | IC50 [3] | IC50 [6] | Ki [1] | Ki [2] | Ki [7] | EC50 (MCF7) | EC50 (PC-3) | also measured |
| --- | --- | --- | --- | --- | --- | --- | --- | --- |
| CCNC(=O)Nc1ccc(-c2nc(N3CCCOCC3)c3c(ncn3C)n2)cc1 | 7200 nM | 8900 nM | – | – | – | – | – | IC50 [1]: 6400 nM; IC50 [2]: 7300 nM; Ratio (Homo sapiens [4]): 61; Ratio (Homo sapiens [5]): 53 |
| CCNC(=O)Nc1ccc(-c2nc(N3CCOC[C@@H]3CC)c3c(cnn3C)n2)cc1 | 8 nM | 15 nM | 3400 nM | > 10000 nM | 1 nM | 260 nM | 130 nM | – |
| CCNC(=O)Nc1ccc(-c2nc(N3CCOC[C@@H]3C)c3ncn(C)c3n2)cc1 | – | – | 370 nM | 890 nM | 12 nM | – | – | – |
| CCNC(=O)Nc1ccc(-c2nc(N3CCOC[C@@H]3C)c3c(n2)nc(C(C)(C)O)n3C)cc1 | – | – | 7000 nM | 7300 nM | – | – | – | – |
| CCNC(=O)Nc1ccc(-c2nc(N3CCOC[C@H]3C)c3c(ncn3C)n2)cc1 | – | – | – | – | – | – | – | IC50 [1]: 5800 nM; IC50 [2]: 4000 nM |
| CCNC(=O)Nc1ccc(-c2nc(N3CCOC[C@@H]3CC)c3c(ccn3C)n2)cc1 | 11 nM | 40 nM | > 10000 nM | > 10000 nM | 6 nM | 420 nM | 280 nM | – |
| CCNC(=O)Nc1ccc(-c2nc(N3CCOC[C@@H]3C)c3c(ncn3C)n2)cc1 | – | – | > 10000 nM | > 10000 nM | – | 1300 nM | 290 nM | – |
| CCNC(=O)Nc1ccc(-c2nc(N3CCOC[C@@H]3C)c3nc(C(C)(C)O)n(CCO)c3n2)cc1 | – | – | 190 nM | 160 nM | 9.5 nM | – | – | Ki [8]: 9 nM |
| CCNC(=O)Nc1ccc(-c2nc(N3CCOC[C@@H]3C)c3c(ccn3C)n2)cc1 | 77 nM | 110 nM | > 10000 nM | > 10000 nM | 19 nM | 9000 nM | 1900 nM | – |
| CCNC(=O)Nc1ccc(-c2nc(N3CCOC[C@@H]3C)c3nc(C(C)(C)O)n(C)c3n2)cc1 | – | – | 390 nM | 490 nM | 7 nM | – | – | – |
| CCNC(=O)Nc1ccc(-c2nc(N3CCOC[C@@H]3C)c3c(ncn3CC)n2)cc1 | – | – | > 10000 nM | > 10000 nM | – | – | – | – |
| CCNC(=O)Nc1ccc(-c2nc(N3C[C@@H]4C[C@H]3CO4)c3c(cnn3C)n2)cc1 | 340 nM | 270 nM | 5140 nM | 5150 nM | 28 nM | 1700 nM | 2900 nM | – |
| CCNC(=O)Nc1ccc(-c2nc(N3CCOC[C@@H]3C)c3ncn(CC)c3n2)cc1 | – | – | 380 nM | 630 nM | 8 nM | – | – | – |
| CCNC(=O)Nc1ccc(-c2nc(N3CCOCC3)c3c(ncn3C)n2)cc1 | – | – | – | – | 150 nM | – | – | – |
| CCNC(=O)Nc1ccc(-c2nc(N3CCOC[C@@H]3CC)c3c(ncn3C)n2)cc1 | 69 nM | 153 nM | – | – | – | 518 nM | 737 nM | IC50 [1]: > 10000 nM; IC50 [2]: > 10000 nM; Ratio (Homo sapiens [4]): > 2600; Ratio (Homo sapiens [5]): > 2600 |
| CCNC(=O)Nc1ccc(-c2nc(N3CCOC[C@@H]3C)c3c(cnn3C)n2)cc1 | 8 nM | 47 nM | > 10000 nM | > 10000 nM | 8 nM | 760 nM | 420 nM | Papp B→A [9]: 8.6 ×10⁻⁶ cm/s; bioavailability [10]: 4.4%; clearance [11]: 13 mL/min/kg; Vd [12]: 0.36 L/kg; efflux ratio [13]: 0.55 |
| CC(C)(O)c1nc2c(N3CCOCC3)nc(-c3cnc(N)nc3)nc2n1CCO | – | – | 2 nM | 4 nM | – | – | – | Ki [8]: 72 nM |
| CCNC(=O)Nc1ccc(-c2nc(N3CCOC[C@@H]3CC)c3c(n2)c(C)nn3C)cc1 | 4 nM | 8 nM | 5800 nM | > 10000 nM | – | 160 nM | 86 nM | – |
